Source: PubChem BioAssay
RAM inhibit – inhibitors of the yeast RAM network; S. cerevisiae dse1pr::URA3 reporter, 5-FOA growth OD615, 2 d; analog-sensitive cbk1-as2 kinase mutant strain; inhibition, % at 50 µM; 190,000 compounds, 1.8% hits; AID 868;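 active = inhibition above a set limit, 3 SD over mean compound inhibition, cut at about 8.4% in these data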;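 note: inhibition rescues growth on 5-FOA so higher OD means more RAM inhibition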
Yeast life ext – yeast lifespan extension; inhibition of the nicotinamide effect, % at 10 µM; S. cerevisiae growth with nicotinamide, OD615; deaD strain in restrictive glucose medium; 130,000 compounds, 0.68% hits;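 active = inhibition above a set limit, placed 3 SD over the median of all compounds, cut at about 26% in these data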
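assay system = DeaD-strain S. cerevisiae | measured by = absorbance at 615 nm | probe or stimulus = nicotinamide 1.5 mM | buffer or medium = CSMM-D glucose medium, restrictive | times = 48 h at 30 °C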
Ins promoter up – MIN6 insulin promoter up-regulation. 190,000 compounds, 0.3% hits. MIN6 insulin promoter-GFP reporter, high-content imaging; hits give high values. AID 1625. z-score at 5 µM;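 active = z-score above 3 at 5 µM with at least 500 cells counted in the well; inconclusive = wells under 500 cells, flagged as cytotoxic or low count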
Yeast growth inh – reduces growth of yeast BB579 in restrictive medium; 140,000 compounds, 0.51% hits; inhibition, % at 10 µM; S. cerevisiae BB579 growth, OD615, 48 h;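 active = inhibition above a set limit, 3 SD over the mean compound inhibition, cut at about 44% in these data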
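Assay system – yeast BB579 (DeaD) · Dosing – single compound dose of 10 µM, 0.25% DMSO final · Detection – OD615 turbidity measurement · Buffer or medium – CSMM-D restrictive synthetic medium containing dextrose (glucose) · Benchmarks – positive control amphotericin B 10 µg/mL · Incubation – 48 h exposure, 30 °C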
INS promoter inh – TRM-6 insulin promoter activity inhibition; TRM-6 cells, insulin promoter-eGFP reporter, imaging; reporter expression induced with tamoxifen; inhibition, % at 2 µM; 130,000 compounds, 0.9% hits; AID 1273;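 active = inhibition above the mean plus 3 SD, with well images judged a real hit on visual review, cut at about 60% in these data, passing the limit was not always enough; inconclusive = inhibition over the cutoff but images rejected on review; inactive = inhibition not above the cutoff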
Large screens that a line does not name were inactive. The list is not random: actives were taken first. Their share in the collection is about 3%.

COC(=O)[C@H](C)[C@@H]1C[C@@]1(C)[C@@H](NC(=O)OCc1ccccc1)c1ccccc1	RAM inhibit 8.6
Clc1ccccc1-c1nc2nc3ccccc3nc2n1-c1ccc2c(c1)OCO2	none
O=C(CC1CCCCC1)c1c(O)c2ccccc2oc1=O	RAM inhibit 9.6 (no result: Ins promoter up)
CCN(CC(=O)Nc1c(F)cccc1F)C(=O)CCc1ccc(OC)cc1	none (no result: Yeast life ext, Yeast growth inh, INS promoter inh)
CN(Cc1ccco1)C(=O)Cn1nc(-c2ccc(Cl)cc2)ccc1=O	none (no result: Yeast life ext, Ins promoter up, Yeast growth inh)
CC(=O)c1ccc(-n2c(CCC(=O)O)ccc2-c2cccs2)cc1	RAM inhibit 9.7
CN(C)/C=C/c1oc2ccc(O)cc2c1[N+](=O)[O-]	none (no result: Yeast life ext, Yeast growth inh)
CCn1cnc2sc(C(=O)Nc3ccccc3OC)c(C)c2c1=O	none (no result: RAM inhibit, Yeast life ext, Yeast growth inh, INS promoter inh)
c1ccc(-c2ccc(C(c3ccccc3)n3ccnc3)cc2)cc1 (stereo not given)	Yeast growth inh 96.1
Cc1ccc(-c2nc(Cl)nc3ccccc23)cc1	none (no result: Yeast life ext, Yeast growth inh)
CCOc1ccc(NCc2nnc(SCC(=O)Nc3nc(-c4ccccc4)cs3)n2-c2ccccc2)cc1	none
Oc1ccc(NCc2ccccc2OCc2ccccc2F)cc1	Yeast life ext 27.0
CCCOC(=O)c1ccc(Oc2cn[nH]c2-c2ccc(OC)cc2O)cc1	Yeast growth inh 69.1
Cc1ccc(OCC(=O)Nc2cc(C(=O)O)cc(C(=O)O)c2)cc1C	none (no result: Yeast life ext, Yeast growth inh)
OCCN1CCN(C(c2cccs2)c2ccc3cccnc3c2O)CC1 (stereo not given)	none (no result: INS promoter inh)
CC1=NN(c2ccccc2)C(=O)C1N=Nc1ccc(C)cc1 (stereo not given)	none (no result: Yeast life ext, Yeast growth inh)
O=C(NCc1cccnc1)C1CCCN(S(=O)(=O)c2ccccc2)C1 (stereo not given)	none
CCOC(=O)c1sc2nc(C)cc(C)c2c1N	INS promoter inh 77.4
COc1ccccc1-n1cc(C(=O)c2cc(Cl)ccc2O)cc(C#N)c1=O	RAM inhibit 9.7 (no result: Yeast life ext, Yeast growth inh)
CCOc1ccccc1NC(=O)COC(=O)c1cc[n+]([O-])cc1	none (no result: RAM inhibit, Yeast life ext, Yeast growth inh, INS promoter inh)
CCOC(=O)Nc1ccc2c(c1)N(C(=O)CCN1CCN(C)CC1)c1ccccc1S2	none
COc1ccc(C2CC(c3cccs3)=NN2C(=O)CSc2nc3ccccc3o2)cc1 (stereo not given)	RAM inhibit 8.5 (no result: INS promoter inh)
Cc1ccc(S(=O)(=O)N2CCCCC2)cc1NC(=O)CNCc1ccco1	none (no result: RAM inhibit, Yeast life ext, Yeast growth inh, INS promoter inh)
CCN(c1cccc(C)c1)S(=O)(=O)c1ccc2c3c(cccc13)C(=O)N2	RAM inhibit 8.5 (no result: Yeast life ext, Ins promoter up)
Cn1c(Cc2ccccc2)nnc1SCC(=O)c1ccc(Br)s1	INS promoter inh 95.5
O=C(Nc1nccs1)c1ccc(-c2ccc(Cl)cc2Cl)o1	RAM inhibit 9.5 (no result: INS promoter inh)
CC(Sc1nc(C(C)(C)C)cc(-c2ccccc2)c1C#N)C(=O)Nc1ccccc1 (stereo not given)	RAM inhibit 9.2
Cc1ccc(C(=O)O/N=C(\N)c2cccc([N+](=O)[O-])c2)cc1	none
O=C(CC(c1cccs1)S(=O)(=O)c1ccccc1)c1ccc(F)cc1 (stereo not given)	none (no result: INS promoter inh)
CCOc1ccc(C(=O)Nc2c3c(nn2-c2ccc(C)cc2)CS(=O)C3)cc1OCC (stereo not given)	RAM inhibit 9.6 (no result: INS promoter inh)
Cc1ccccc1/C=N/Nc1ccnc2cc(Cl)ccc12	INS promoter inh 80
Oc1ccc(Nc2ccnc3cc(Cl)ccc23)cc1	none (no result: RAM inhibit, Yeast life ext, Yeast growth inh, INS promoter inh)
CCCCOC(=O)c1sc2nc(C)cc(C)c2c1N	none (no result: RAM inhibit, Yeast life ext, Yeast growth inh, INS promoter inh)
CN(Cc1nc(Cc2cccc(C(F)(F)F)c2)no1)C1CC(C)(C)NC(C)(C)C1	none (no result: Yeast life ext, Yeast growth inh)
O=C(Nc1cccc(Cl)c1)c1cc(S(=O)(=O)NCCc2ccc(Cl)cc2)ccc1F	RAM inhibit 10.4 (no result: INS promoter inh)
CCCCOC(=O)c1ccc(NC(=S)NC(=O)c2c(Cl)cnn2CC)cc1	none (no result: INS promoter inh)
CCCC(=O)Nc1nnc(CCOC)s1	none
Cn1/c(=N/NC(=O)c2ccccc2Br)sc2ccccc21	none (no result: Yeast life ext, Yeast growth inh, INS promoter inh)
O=C(CNC(=S)N(Cc1ccccc1)Cc1ccccc1F)NCCc1ccccc1	RAM inhibit 11.4 (no result: Yeast life ext, Yeast growth inh)
c1ccc2c(c1)nnn1c3ccccc3nc21	Yeast growth inh 65.0
COc1ccc(NC(=S)N2CCCC2c2ccc(OC)c(OC)c2)cc1 (stereo not given)	RAM inhibit 9.9 (no result: Yeast life ext, Yeast growth inh)
O=C(O)c1cccc2c1C(=O)c1cccc3snc-2c13	none (no result: RAM inhibit, Yeast life ext, Yeast growth inh, INS promoter inh)
CCNc1nc(NC(C)C)nc(N(n2cnnc2)S(=O)(=O)c2ccc(C)cc2)n1	none
COc1ccc(CCNc2nc(-c3ccco3)cc(C(F)(F)F)n2)cc1OC	RAM inhibit 10.1 (no result: INS promoter inh)
COc1cc(NC(=O)COC(=O)/C=C/c2ccc(Cl)cc2Cl)cc(OC)c1	RAM inhibit 9.5
O=C(O/N=C\c1ccc(N2CCCCC2)c([N+](=O)[O-])c1)c1ccc(Cl)cc1Cl	RAM inhibit 10 (no result: INS promoter inh)
Cc1ccc2c(c1)Oc1ccccc1C=C2C(=O)O	none (no result: Yeast life ext, Yeast growth inh, INS promoter inh)
Oc1ccccc1-c1nc(/C=C/c2ccccc2)nn1-c1ccccc1	none
C=CCn1c(SCc2csc(C)n2)nc2sc3c(c2c1=O)CCCC3	RAM inhibit 9.3, INS promoter inh 71.4
Cc1cc(NCCO)nc(-n2nc(C)cc2C)n1	INS promoter inh 79.5
Cc1ccc(Cl)cc1N1CCN(C(=O)C2(S(=O)(=O)c3ccc(Cl)cc3)CC2)CC1	none
COc1ccc(N(CC(=O)Nc2ccc(C(N)=O)cc2)S(=O)(=O)c2ccc(C)c([N+](=O)[O-])c2)cc1	none (no result: Yeast life ext, Yeast growth inh, INS promoter inh)
COc1ccc(C(=O)NC(=S)NNC(=O)c2cnccn2)cc1OC	Yeast growth inh 90.5 (no result: INS promoter inh)
CCc1c(C)c(C#N)c2nc3ccccc3n2c1NCCN(C)C	none
COc1ccccc1OCCOc1ccc(C(=O)c2ccccc2)cc1	RAM inhibit 10.0
CC(=O)N1CC2(NC(=O)c3ccccc3N2)c2ccccc21 (stereo not given)	none (no result: Yeast life ext, Yeast growth inh, INS promoter inh)
Cc1cccc(N2CCN(C(=O)C3(S(=O)(=O)c4ccc(Cl)cc4)CC3)CC2)c1C	RAM inhibit 8.6 (no result: Yeast life ext, Yeast growth inh)
c1ccc2[nH]c(-c3cscn3)nc2c1	INS promoter inh 66.7 (no result: Ins promoter up)
COc1cc(C(=O)NCCC(C)C)ccc1OCc1ccc(Cl)cc1Cl	RAM inhibit 9.8
Cc1ccc(/C=N/Nc2ccnc3cc(Cl)ccc23)c(C)c1	Yeast growth inh 68 (no result: INS promoter inh)
COc1ccc(OCC(=O)Nc2cc(-c3nn(C)c(=O)c4ccccc34)ccc2N2CCOCC2)cc1	none (no result: RAM inhibit, Yeast life ext, Yeast growth inh, INS promoter inh)
CC1(C)Cc2c(sc3c2C2=NCCN2C=N3)CS1	INS promoter inh 87.1
CCOc1cc(/C=C2/C(=O)ON=C2C)ccc1OCc1ccc(F)cc1	RAM inhibit 9.9
NC(N)=N/N=C/c1cccc([N+](=O)[O-])c1O	none (no result: Yeast life ext, Yeast growth inh)
CN(C)C(=O)CCCCCCCCC(=O)N(C)C	none (no result: RAM inhibit, Yeast life ext, Yeast growth inh, INS promoter inh)
